Published values from different studies.
Lines come from different studies, so protocols differ.
TOP2A: DNA topoisomerase 2-alpha (TOP2A, Homo sapiens, UniProt P11388)
TNKS2: Poly [ADP-ribose] polymerase tankyrase-2 (TNKS2, Homo sapiens, UniProt Q9H2K2)
mraY: mraY (Staphylococcus aureus, UniProt Q2FZ93)

SMILES	target	read-out	mode	method	IC50
COc1cccc(Nc2nc(-c3ccncc3)nc3c2CNCC3)c1	TOP2A	enzyme activity	inhibitor		120 µM
CN(C)CCNC(=O)c1ccc(-c2nc3ccc4[nH]ncc4c3c3c2CCCCC3)cc1	Receptor-type tyrosine-protein kinase FLT3 (FLT3, Homo sapiens, UniProt P36888, F691L)	enzyme activity	inhibitor		0.287 µM
CC(C)(O)c1ccc(-c2nc3cc(NC(=O)c4ccc(-c5ccccc5)nc4)ccc3c(=O)[nH]2)cc1	TNKS2	enzyme activity	inhibitor		0.0106 µM
Fc1cccc(Nc2nc(-c3ccncc3)nc3c2CNCC3)c1	TOP2A	enzyme activity	inhibitor		25 µM
Cc1n[nH]c2ccc3nc(-c4ccc(C(=O)NCCN(C)C)cc4)c4c(c3c12)CCCCC4	Receptor-type tyrosine-protein kinase FLT3 (FLT3, Homo sapiens, UniProt P36888, D835Y)	enzyme activity	inhibitor		0.034 µM
Cc1cc(-c2ccccc2)nnc1NCCN1CCOCC1	5-hydroxytryptamine receptor 2B (HTR2B, Homo sapiens, UniProt P41595)	calcium signal	antagonist		6.2 µM
CN(C)c1cccc(Nc2nc(-c3ccncc3)nc3c2CNCC3)c1	TOP2A	enzyme activity	inhibitor		140 µM
CC(C)(O)c1ccc(-c2nc3cc(NC(=O)c4ccc(-c5ccccc5)cc4)ccc3c(=O)[nH]2)cc1	TNKS2	enzyme activity	inhibitor		0.035 µM
CCCCCCC#Cc1cncc(-c2nnc(SCc3cc([N+](=O)[O-])cc([N+](=O)[O-])c3)n2CCCN)c1	mraY	enzyme activity	inhibitor		25 µM
Cc1cc2c(cc1C)N[C@H](c1ccccc1)[C@@H](O)C(=O)N2	Aurora kinase C (AURKC, Homo sapiens, UniProt Q9UQB9)	enzyme activity	inhibitor	ELISA	0.211 µM
C=CCn1c(=O)c2cnc(Nc3ccc(N4CCN(C)CC4)cc3)nc2n1-c1ccc2c(n1)[C@@](O)(CC)CC2	Serine/threonine-protein kinase PLK1 (PLK1, Homo sapiens, UniProt P53350)	target engagement in cells		BRET	> 10 µM
CN(C)CCNC(=O)c1ccc(-c2nc3ccc4[nH]ncc4c3c3c2CCCCC3)cn1	Receptor-type tyrosine-protein kinase FLT3 (FLT3, Homo sapiens, UniProt P36888, ITD)	enzyme activity	inhibitor		0.42 µM
CC(C)(O)c1ccc(-c2nc3cc(NC(=O)c4cnc(Oc5ccccc5)nc4)ccc3c(=O)[nH]2)cc1	TNKS2	enzyme activity	inhibitor		0.00796 µM
CCCCCCC#Cc1cncc(-c2nnc(SCc3cc([N+](=O)[O-])cc([N+](=O)[O-])c3)n2C2CCNCC2)c1	mraY	enzyme activity	inhibitor		~100 µM
Cc1n[nH]c2ccc3nc(-c4ccc(C(=O)NCCN(C)C)cc4F)c4c(c3c12)CCCCC4	Receptor-type tyrosine-protein kinase FLT3 (FLT3, Homo sapiens, UniProt P36888)	enzyme activity	inhibitor		0.138 µM
